Measurements gathered from unrelated publications.
Compare with care: the assays were run in different laboratories.
OfChi-h: Chitinase (OfChi-h, Ostrinia furnacalis, UniProt Q4AE59)
WDR5: WD repeat-containing protein 5 (WDR5, Homo sapiens, UniProt P61964)
HDAC7: Histone deacetylase 7 (HDAC7, Homo sapiens, UniProt Q8WUI4)
PRKCE: Protein kinase C epsilon type (PRKCE, Homo sapiens, UniProt Q02156)

| Compound | target | test | setting | quantity | result |
| --- | --- | --- | --- | --- | --- |
| CN(C)c1nc(NCc2cccc(F)c2)c(/N=N/c2ccc(Cl)cc2)c(N(C)C)n1 | OfChi-h | enzyme activity, inhibitor, fluorescence | 1 µM | inhibition | 82.7% |
| COc1ccc(S(=O)(=O)N(CC(=O)NO)CC(C)C)cc1 | 72 kDa type IV collagenase (MMP2, Homo sapiens, UniProt P08253) | enzyme activity, inhibitor | 0.5 µM | inhibition | 60.9% |
| CC(C)Oc1ccc(S(=O)(=O)c2ccc(Oc3cc(OCC(N)=O)c(C(=O)C(Cl)Cl)cc3[N+](=O)[O-])cc2)cc1 | [Pyruvate dehydrogenase (acetyl-transferring)] kinase isozyme 3, mitochondrial (PDK3, Homo sapiens, UniProt Q15120) | enzyme activity, inhibitor, ATP luminescence | 10 µM | inhibition | 27.9% |
| C[C@@H]1CN(c2ccc(-c3cc(C(=O)NCCOCCOCCOCCOCCNC(=O)Cn4cc(-c5[nH]cc(C(=O)N[C@@H](CC(N)=O)c6ccc(F)c(Cl)c6)c5-c5ccc(Cl)cc5F)cn4)ccc3F)cc2NC(=O)c2c[nH]c(=O)cc2C(F)(F)F)C[C@H](C)N1C | WDR5 | thermal stability, DSF | 5.5 µM | ΔTm | 13.4 °C |
| O=C(NO)c1cc(F)cc(OS(=O)(=O)Oc2ccccc2)c1 | HDAC7 | enzyme activity, inhibitor, fluorescence | 10 µM | inhibition | 47% |
| CN(C)c1nc(NCc2ccc(OC(F)(F)F)cc2)c(/N=N/c2ccc(Cl)cc2)c(N(C)C)n1 | OfChi-h | enzyme activity, inhibitor, fluorescence | 1 µM | inhibition | 85% |
| Cc1cc([C@@H](C)Nc2ccccc2C(=O)O)c2nc(N3CCC(F)(F)CC3)c(C#N)c(=O)n2c1 | PRKCE | binding, competition with immobilised ligand | 10 µM | remaining binding | 100% |
| C[C@@H]1CN(c2ccc(-c3cc(C(=O)NCCOCCOCCOCCOCCOCCOCCNC(=O)/C=C/c4[nH]cc(C(=O)N[C@@H](CC(N)=O)c5ccc(F)c(Cl)c5)c4-c4ccc(Cl)cc4F)ccc3F)cc2NC(=O)c2ccc(F)cc2C(F)(F)F)C[C@H](C)N1C | WDR5 | thermal stability, DSF | 5.5 µM | ΔTm | 5.9 °C |
| CNc1ncc2c(/C=C/C(=O)N3CCC(OC)CC3)nn(Cc3cccc(C(F)(F)F)c3)c2n1 | PRKCE | enzyme activity, inhibitor, radiometric | 1 µM | remaining activity | 99% |
| O=C(/C=C/c1cccc(OS(=O)(=O)Oc2ccc(C(F)(F)F)cc2)c1)NO | HDAC7 | enzyme activity, inhibitor, fluorescence | 10 µM | inhibition | 30% |
| O=C(O)CNc1cccc(CN(Cc2ccc(-n3cccn3)cc2)S(=O)(=O)c2cccnc2)n1 | Beta-2 adrenergic receptor (ADRB2, Homo sapiens, UniProt P07550) | ligand displacement, radioligand | 10 µM | inhibition | 12% |
| C=CC(=O)N1CCC(COCC(=O)N2CCN(c3nc(-c4cnc(N)nc4C(F)F)nc(N4CCOC[C@@H]4C)n3)CC2)CC1 | Epithelial discoidin domain-containing receptor 1 (DDR1, Homo sapiens, UniProt Q08345) | binding, competition with immobilised ligand | 1 µM | remaining binding | 99% |
| COc1cc(-c2cncc3c2CN(C)Cc2cc(N4CCNCC4)ccc2-3)cc(OC)c1OC | Serine/threonine-protein kinase 35 (STK35, Homo sapiens, UniProt Q8TDR2) | enzyme activity, inhibitor | 1 µM | remaining activity | 111% |
